This is a sample that favours compounds with a hit; in the whole collection about 5.9% have one here.
Lung fibro prol: blocks proliferation of human lung fibroblasts. LL 47 human lung fibroblast viability, ATP luminescence; active compounds read low. viability, % at 10 µM. actives 1.1% (n = 85,000);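 active means viability at or below 50% in the single dose screen; inactive means viability above 50%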;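 further: compound exposure lasted 72 h before the ATP readout; 100% = median luminescence of untreated cell-only wells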
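Material: human LL 47 lung fibroblast cells; quantity: 1,150 cells/well; medium: IMEM plus 15% FBS; doses: 0.1% DMSO in all compound wells; timing: overnight attachment after seeding, then 72 h compound exposure at 37 °C; detection: CellTiter-Glo luminescence; measure: % viability of median cell-only signal; controls: cell-only wells, no compound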
MT1-MMP txn act: MT1-MMP promoter transcription activation; HT1080 MT1-MMP promoter luciferase reporter, luminescence, overnight; active compounds read high; activation factor at 10 µM; actives 0.16% (n = 86,000);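 active means activation factor of at least 2 for MT1-MMP transcription at 10 µM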
Pyk2 oligo antag: blocks oligomerization of human Pyk2 in cells; Q14289; Q293 cells, Pyk2 FERM NanoBiT luminescence; active compounds read low; z-score (the deposit names both 25 µM and 10 µM); actives 0.83% (n = 99,000); AID 1347419;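 active means Z-score of -3 or lower, scaled per plate to the spread of control and sample wells; inactive means z-score above -3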;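 further: negative z-score means lost luminescence so less FERM oligomerization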
Jurkat viability: cytotoxic compounds reducing Jurkat cell viability; Jurkat E6.1 viability, ATP luminescence, 48 h; inhibition, % at 4 µM; actives 1.2% (n = 56,000); AID 463;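 active means inhibition above the mean inhibition of all tested compounds plus 3 SD, cut at about 28% in these data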
HUVEC prolif 384: inhibitors of human endothelial cell proliferation; HUVEC proliferation, CellTiter-Glo luminescence, 72 h; active compounds read low; actives 1.1% (n = 86,000); AID 648; viability, % at 10 µM (by protocol);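 active means viability at or below 30%; inactive means viability above 30%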;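 further: 100% = median luminescence of DMSO-only cell control wells on each plate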
H69AR growth 86K: blocks growth of human H69AR lung tumor cells; H69AR lung tumor viability, ATP luminescence, 72 h; active compounds read low; viability, % at 10 µM; actives 6% (n = 85,000); AID 598;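 active means viability at or below 40%; inactive means viability above 40%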;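 further: multidrug resistant small cell line overexpressing MRP-1 efflux transporter; 100% = mean luminescence of untreated control wells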
Active calls of the source: *.

`Cc1onc(-c2c(F)cccc2Cl)c1C(=O)Nc1cccc2nsnc12` gave Lung fibro prol 106.4, MT1-MMP txn act 1, Pyk2 oligo antag -1.01, Jurkat viability 4.8, HUVEC prolif 384 109.5 and H69AR growth 86K 79.6.
Screening COC(=O)[C@@H]1C[C@H]2CC[C@H](O)C[C@H]2N1Cc1ccc(C)s1 returned MT1-MMP txn act 1.
COC(=O)[C@@]1(Cc2ccc(OC)cc2)[C@H]2c3cc(C(=O)N4CCCC4)n(CCc4ccc(OC)c(Br)c4)c3C[C@H]2CN1C(=O)c1ccccc1 was read as MT1-MMP txn act 1.1.
Screening O=C(Nc1nc(-c2nc3ccccc3s2)cs1)c1ccco1 returned Lung fibro prol 97.5, MT1-MMP txn act 1.4, Jurkat viability 3.9, HUVEC prolif 384 76.1 and H69AR growth 86K 83.4.
For CCNC(=O)n1nccc1C(C)Oc1ccc(Cl)cc1 (centres undefined) the results were Pyk2 oligo antag -0.28.
`COc1ccc(C2=Nn3c(nnc3C3CCCCC3)SC2)cc1OC` gave Lung fibro prol 41.1*, MT1-MMP txn act 0.9, Pyk2 oligo antag -1.75, HUVEC prolif 384 81.7 and H69AR growth 86K 14.5*.
Cc1nc(C(=O)Nc2ccc(F)cc2)nn1-c1ccc([N+](=O)[O-])cc1 was read as Pyk2 oligo antag 0.45.
Screening CS(=O)(=O)N1CCN(C2CCN(Cc3ccccc3)CC2)CC1 returned Lung fibro prol 97.8, MT1-MMP txn act 1.2, Pyk2 oligo antag -0.51, Jurkat viability -5.5, HUVEC prolif 384 98.8 and H69AR growth 86K 100.3.
Cc1ccccc1S(=O)(=O)Cc1ccc(C(=O)N2CCN(c3cccc(C)c3C)CC2)o1 was read as MT1-MMP txn act 0.5, Pyk2 oligo antag -1.85 and Jurkat viability 93.4*.
For CC(=O)Nc1ccc(NC(=O)C(Cc2ccccc2)NC(=O)C2CCCCC2)cc1 (centres undefined) the results were Pyk2 oligo antag 1.01.
Screening CCCCCOC(=O)c1cc(=O)[nH]c2ccccc12 returned Lung fibro prol 89.7, MT1-MMP txn act 1.4, Pyk2 oligo antag -3.54*, Jurkat viability 2.1, HUVEC prolif 384 45.3 and H69AR growth 86K 74.7.
`CCOC(=O)c1cc2c(C)n(-c3ccc(C)cc3)c(C)c2ccc1=O` gave Pyk2 oligo antag -0.67.
`O=C(CCC(=O)N1CCOCC1)Nc1nnc(C2CCCCC2)s1` gave Lung fibro prol 92.2, MT1-MMP txn act 1.2, Pyk2 oligo antag 0.45, HUVEC prolif 384 102.7 and H69AR growth 86K 102.4.
Cc1ccc(NC(=O)CSc2nc3ccccc3c(=O)n2CCCN2CCCCC2)cc1C was read as Lung fibro prol 3.0*, MT1-MMP txn act 0.9, Pyk2 oligo antag 0.46, HUVEC prolif 384 12.8* and H69AR growth 86K 2.2*.
Screening C=CCNC(=O)CSc1nc2cc(C(=O)OCC)ccc2n1CC returned Lung fibro prol 90.5, MT1-MMP txn act 1, Pyk2 oligo antag 0.38, HUVEC prolif 384 80.3 and H69AR growth 86K 26.1*.
Screening COC(=O)c1cn(NC(=O)c2cc(OC)c(OC)c(OC)c2)c(=O)c2ccccc12 returned Lung fibro prol 49.2*, MT1-MMP txn act 1.1, Pyk2 oligo antag 0.08, HUVEC prolif 384 19.8* and H69AR growth 86K 18.5*.
Cc1ccc(C(=O)CCNc2ccc(F)c(Cl)c2)o1 was read as Lung fibro prol 93.9, MT1-MMP txn act 1.3, Pyk2 oligo antag 0.59, Jurkat viability 83.0*, HUVEC prolif 384 75.0 and H69AR growth 86K 86.7.
For O=c1c2c(nc3c(-c4cccc5ccccc45)c[nH]n13)CCC2 the results were Lung fibro prol 95.9, MT1-MMP txn act 1.1, Pyk2 oligo antag -0.3, Jurkat viability 0.3, HUVEC prolif 384 69.5 and H69AR growth 86K 74.3.
For O=C(CSc1nnc(-c2cccs2)n1Cc1ccccc1)NCc1ccc2c(c1)OCO2 the results were Lung fibro prol 88.8, Pyk2 oligo antag -0.94, HUVEC prolif 384 84.9 and H69AR growth 86K 75.3.
Screening O=C(CN1CCC(NC(=O)c2ccco2)CC1)Nc1cccc2ccccc12 returned Lung fibro prol 93.0, MT1-MMP txn act 1, Pyk2 oligo antag -1.07, HUVEC prolif 384 101.0 and H69AR growth 86K 84.3.
For CSc1cccc(NC(=O)c2ccc(Cl)nc2)c1 the results were Lung fibro prol 96.2, MT1-MMP txn act 1.5, Pyk2 oligo antag 0.99, HUVEC prolif 384 76.0 and H69AR growth 86K 79.3.
CCOc1cc(/C=C2/SC(=Nc3ccccc3)N(Cc3cccnc3)C2=O)ccc1OCC#N was read as Pyk2 oligo antag -3.59*.
`O=C(CCSc1nnc(-c2ccncc2)o1)Nc1ccccc1Cl` gave Lung fibro prol 97.8, Pyk2 oligo antag 0.51, HUVEC prolif 384 106.1 and H69AR growth 86K 88.0.
Screening Cc1nc2ccccc2c(=O)n1NCc1cccs1 returned Lung fibro prol 102.3, MT1-MMP txn act 1.1, Pyk2 oligo antag 0.3, Jurkat viability -7.4, HUVEC prolif 384 98.3 and H69AR growth 86K 92.8.
`O=C(COC(=O)C1CCCCC1)Nc1ccc(N2CCCCC2)cc1` gave Lung fibro prol 94.6, MT1-MMP txn act 1.2, Pyk2 oligo antag -0.35, HUVEC prolif 384 97.7 and H69AR growth 86K 37.5*.
For CCOc1ccc(NC(=O)CN2CCN(C3c4ccccc4-c4ccccc43)CC2)cc1 the results were Lung fibro prol 88.6, MT1-MMP txn act 1.1, Pyk2 oligo antag -0.14, HUVEC prolif 384 77.8 and H69AR growth 86K 32.1*.
Screening Cc1ccnc(NC2c3ccccc3C(=O)N2Cc2ccccc2Cl)c1 (centres undefined) returned Lung fibro prol 99.2, MT1-MMP txn act 1.1, Jurkat viability 0.6, HUVEC prolif 384 79.5 and H69AR growth 86K 82.6.
Screening CCCn1c(N2CCN(Cc3cccc(C)c3)CC2)nc2c1c(=O)[nH]c(=O)n2C returned Lung fibro prol 92.3, MT1-MMP txn act 1.1, Jurkat viability 18.1, HUVEC prolif 384 94.7 and H69AR growth 86K 54.6.
For [N-]=[N+]=CC(=O)c1ccnc(C(=O)C=[N+]=[N-])c1 the results were Lung fibro prol 106.8, MT1-MMP txn act 1, Pyk2 oligo antag 1.48, HUVEC prolif 384 97.5 and H69AR growth 86K 86.2.
`COC(=O)c1[nH]c2ccccc2c1NC(=O)CN1CCN(C(=O)c2ccco2)CC1` gave Lung fibro prol 95.1, MT1-MMP txn act 1.1, Pyk2 oligo antag -0.01, Jurkat viability 0.3, HUVEC prolif 384 95.2 and H69AR growth 86K 18.3*.
For COc1ccc(N(CC(=O)Nc2cc(Cl)ccc2OC)S(=O)(=O)c2c(C)noc2C)cc1 the results were Lung fibro prol 48.5*, MT1-MMP txn act 0.6, Pyk2 oligo antag -1.79, Jurkat viability 88.3*, HUVEC prolif 384 42.0 and H69AR growth 86K 24.1*.
For COc1cccc(NC(=O)CSc2nnc(Cc3cccs3)n2-c2ccc(C)cc2)c1 the results were Lung fibro prol 106.0, MT1-MMP txn act 1, Pyk2 oligo antag -3.16*, HUVEC prolif 384 94.6 and H69AR growth 86K 87.2.

Assay outcomes as filed in PubChem BioAssay.
